The values below come from ChEMBL document CHEMBL1137076, “New arylpiperazine 5-HT(1A) receptor ligands containing the pyrimido[2,1-f]purine fragment: synthesis, in vitro, and in vivo pharmacological evaluation” (J Med Chem, 2004).

Assay [1] has as its target T1, Adrenergic receptor alpha-1 (Rattus norvegicus, UniProt P15823+P23944+P43140).
T1 sequence (P15823 whole entry): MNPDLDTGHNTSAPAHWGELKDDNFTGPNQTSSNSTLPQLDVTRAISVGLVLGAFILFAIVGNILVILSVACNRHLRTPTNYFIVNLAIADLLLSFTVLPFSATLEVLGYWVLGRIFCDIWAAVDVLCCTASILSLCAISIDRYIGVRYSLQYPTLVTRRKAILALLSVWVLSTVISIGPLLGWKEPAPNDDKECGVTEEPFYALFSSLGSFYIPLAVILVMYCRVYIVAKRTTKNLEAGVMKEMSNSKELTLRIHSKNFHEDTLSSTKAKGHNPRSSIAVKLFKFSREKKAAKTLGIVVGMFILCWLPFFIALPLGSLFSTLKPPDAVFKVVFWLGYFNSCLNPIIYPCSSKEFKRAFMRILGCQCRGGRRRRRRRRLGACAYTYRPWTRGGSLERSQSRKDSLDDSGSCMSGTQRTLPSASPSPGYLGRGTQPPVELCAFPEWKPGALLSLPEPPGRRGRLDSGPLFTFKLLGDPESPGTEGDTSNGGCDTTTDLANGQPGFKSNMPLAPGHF
T1 sequence (P23944 whole entry): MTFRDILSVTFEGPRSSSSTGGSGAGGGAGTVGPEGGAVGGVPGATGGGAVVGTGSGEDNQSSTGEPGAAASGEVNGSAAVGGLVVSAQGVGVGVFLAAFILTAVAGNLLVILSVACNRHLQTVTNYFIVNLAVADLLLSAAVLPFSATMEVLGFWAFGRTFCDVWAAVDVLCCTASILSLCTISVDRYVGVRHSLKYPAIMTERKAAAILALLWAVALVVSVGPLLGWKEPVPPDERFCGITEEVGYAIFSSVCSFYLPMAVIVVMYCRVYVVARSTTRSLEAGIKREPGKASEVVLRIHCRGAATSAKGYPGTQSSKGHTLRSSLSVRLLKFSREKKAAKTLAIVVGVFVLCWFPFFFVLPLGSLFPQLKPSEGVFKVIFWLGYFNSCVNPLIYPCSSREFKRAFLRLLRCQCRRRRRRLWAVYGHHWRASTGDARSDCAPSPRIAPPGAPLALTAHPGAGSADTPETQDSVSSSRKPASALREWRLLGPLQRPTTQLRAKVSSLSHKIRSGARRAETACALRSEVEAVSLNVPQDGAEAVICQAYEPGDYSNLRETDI
T1 sequence (P43140 whole entry): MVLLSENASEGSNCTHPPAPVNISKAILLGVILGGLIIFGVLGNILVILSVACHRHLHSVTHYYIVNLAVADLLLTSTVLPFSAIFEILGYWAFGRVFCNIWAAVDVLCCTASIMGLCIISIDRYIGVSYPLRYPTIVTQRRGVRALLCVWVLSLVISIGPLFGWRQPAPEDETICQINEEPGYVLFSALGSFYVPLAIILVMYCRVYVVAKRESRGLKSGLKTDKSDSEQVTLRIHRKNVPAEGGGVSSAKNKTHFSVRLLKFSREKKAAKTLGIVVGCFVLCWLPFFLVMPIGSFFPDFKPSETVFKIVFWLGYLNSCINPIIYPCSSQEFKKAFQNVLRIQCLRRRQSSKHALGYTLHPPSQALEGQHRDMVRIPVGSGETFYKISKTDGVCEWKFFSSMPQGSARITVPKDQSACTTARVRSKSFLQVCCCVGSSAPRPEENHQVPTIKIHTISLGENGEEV
Briefly: Ability to bind to alpha-1 adrenergic receptor in vitro in cortex of the rat brain using [3H]prazosin radioligand. It is filed as tissue-based. The essentials: (§1)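 Competition binding in rat brain tissue: hippocampus with [3H]-8-OH-DPAT (5-HT1A); cortex with [3H]-ketanserin (5-HT2A) or [3H]-prazosin (α1). Ki from at least three experiments using 10–14 concentrations (10⁻¹⁰–10⁻⁵ M), each in triplicate.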

The target in assay [2] is 5-hydroxytryptamine receptor 2A (Rattus norvegicus, UniProt P14842). Briefly: Ability to bind to central serotonin 5-hydroxytryptamine 2A receptor in vitro in cortex of the rat brain using [3H]ketanserin radioligand. It is filed as tissue-based. The essentials:
as §1

Assay [3] concerns the target 5-hydroxytryptamine receptor 1A (Rattus norvegicus) (UniProt P19327). Briefly: Ability inhibit symptoms induced by 8-OH-DPAT was regarded as postsynaptic 5-HT1A receptor antagonistic activity; Antagonist. To be noted: filed as antagonist.
Assay [4] has as its target 5-hydroxytryptamine receptor 2A (Mus musculus) (UniProt P35363). Briefly: The ability to antagonize head twitches in mice, observed after administration of (+/-)- DOI, was used to evaluate 5-HT2A receptor antagonistic property; Antagonist. It is filed as functional, organism-based. To be noted: filed as antagonist. The essentials: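 Male Albino Swiss mice habituated 20 min in glass cages; compounds ip (1% Tween 80) 60 min before (±)-DOI 2.5 mg/kg; head twitches counted for 20 min after DOI. ID50 by Litchfield-Wilcoxon.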

The target in another assay is D(2) dopamine receptor (Rattus norvegicus, UniProt P61169). In words: Ability to bind to Dopamine receptor D2 in vitro in rat sriatal membranes using [3H]spiperone radioligand. It is filed as cell membranes. The essentials:
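Rat striatal membranes with [3H]spiperone; ketanserin 50 nM in buffer to block 5-HT2A binding; nonspecific binding with (±)-butaclamol 5 μM; 50 mM potassium phosphate pH 7.4; 37 °C, 30 min; vacuum filtration onto glass fiber, scintillation counting. Ki via Cheng-Prusoff from ≥3 experiments, 10 concentrations in triplicate.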

For assay [5], the target named is T2, 5-hydroxytryptamine receptor 1A (Rattus norvegicus, UniProt P19327).
T2 sequence (P19327 whole entry): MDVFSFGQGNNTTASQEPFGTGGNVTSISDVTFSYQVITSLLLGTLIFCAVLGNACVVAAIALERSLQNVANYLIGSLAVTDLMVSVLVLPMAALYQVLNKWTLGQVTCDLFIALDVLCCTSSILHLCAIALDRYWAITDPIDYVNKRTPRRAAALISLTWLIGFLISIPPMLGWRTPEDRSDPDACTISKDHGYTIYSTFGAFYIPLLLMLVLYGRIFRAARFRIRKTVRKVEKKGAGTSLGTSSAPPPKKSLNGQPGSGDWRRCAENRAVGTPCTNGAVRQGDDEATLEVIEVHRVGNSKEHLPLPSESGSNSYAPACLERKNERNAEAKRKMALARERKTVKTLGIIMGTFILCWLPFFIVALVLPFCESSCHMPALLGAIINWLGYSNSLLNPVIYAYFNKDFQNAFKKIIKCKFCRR
In words: Ability to bind to central serotonin 5-hydroxytryptamine 1A receptor in vitro in hippocampus of the rat brain using [3H]8-OH-DPAT radioligand. It is filed as tissue-based. The essentials: as §1

Assay [6] concerns the target T3, 5-hydroxytryptamine receptor 1A (Mus musculus) (UniProt Q64264).
T3 sequence (whole entry): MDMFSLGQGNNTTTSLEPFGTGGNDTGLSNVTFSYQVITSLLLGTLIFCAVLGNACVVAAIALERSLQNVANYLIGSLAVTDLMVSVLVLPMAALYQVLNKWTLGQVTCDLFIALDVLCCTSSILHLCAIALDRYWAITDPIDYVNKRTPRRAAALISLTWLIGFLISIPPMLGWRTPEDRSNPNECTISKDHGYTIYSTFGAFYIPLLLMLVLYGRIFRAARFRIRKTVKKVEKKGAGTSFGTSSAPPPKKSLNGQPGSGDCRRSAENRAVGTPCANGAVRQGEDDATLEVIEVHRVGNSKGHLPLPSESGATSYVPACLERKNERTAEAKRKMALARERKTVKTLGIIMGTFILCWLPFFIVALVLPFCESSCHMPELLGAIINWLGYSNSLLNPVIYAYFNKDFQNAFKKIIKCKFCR
In words: The hypothermia produced in mice was regarded as a measure of presynaptic 5-HT1A receptor agonistic activity; Agonist. The note with it: filed as agonist. It is filed as functional.

For the next assay, the species on record is Mus musculus. In words: Ability to inhibit 8-OH-DPAT-induced hypothermia was taken as a measure of presynaptic antagonistic activity; Antagonist. To be noted: filed as antagonist. It is filed as functional, organism-based.

Sequence of 5-hydroxytryptamine receptor 2A (Mus musculus) (P35363 whole entry): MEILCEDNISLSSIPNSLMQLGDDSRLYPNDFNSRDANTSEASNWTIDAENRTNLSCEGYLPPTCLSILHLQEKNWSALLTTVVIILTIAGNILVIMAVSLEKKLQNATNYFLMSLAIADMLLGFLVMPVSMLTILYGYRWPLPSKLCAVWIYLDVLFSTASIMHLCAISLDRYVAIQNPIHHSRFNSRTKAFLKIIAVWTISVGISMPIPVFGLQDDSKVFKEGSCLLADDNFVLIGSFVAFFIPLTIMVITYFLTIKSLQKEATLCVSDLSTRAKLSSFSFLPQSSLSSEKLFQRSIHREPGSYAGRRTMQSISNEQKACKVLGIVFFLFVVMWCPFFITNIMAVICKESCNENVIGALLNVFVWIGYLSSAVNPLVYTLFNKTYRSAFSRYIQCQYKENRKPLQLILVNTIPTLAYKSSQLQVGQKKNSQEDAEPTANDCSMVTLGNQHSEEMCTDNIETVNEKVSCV
Sequence of D(2) dopamine receptor (P61169 whole entry): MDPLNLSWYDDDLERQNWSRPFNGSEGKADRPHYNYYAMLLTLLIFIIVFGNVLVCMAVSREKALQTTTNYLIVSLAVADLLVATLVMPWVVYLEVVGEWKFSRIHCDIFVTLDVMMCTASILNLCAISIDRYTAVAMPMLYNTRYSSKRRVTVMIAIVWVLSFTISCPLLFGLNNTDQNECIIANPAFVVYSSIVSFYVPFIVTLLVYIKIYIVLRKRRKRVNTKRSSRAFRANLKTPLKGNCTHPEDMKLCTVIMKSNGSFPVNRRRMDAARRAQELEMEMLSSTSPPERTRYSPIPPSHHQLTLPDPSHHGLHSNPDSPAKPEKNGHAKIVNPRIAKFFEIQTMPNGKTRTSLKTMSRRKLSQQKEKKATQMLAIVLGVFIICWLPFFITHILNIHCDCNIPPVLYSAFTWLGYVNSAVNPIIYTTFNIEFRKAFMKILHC
Sequence of 5-hydroxytryptamine receptor 2A (P14842 whole entry): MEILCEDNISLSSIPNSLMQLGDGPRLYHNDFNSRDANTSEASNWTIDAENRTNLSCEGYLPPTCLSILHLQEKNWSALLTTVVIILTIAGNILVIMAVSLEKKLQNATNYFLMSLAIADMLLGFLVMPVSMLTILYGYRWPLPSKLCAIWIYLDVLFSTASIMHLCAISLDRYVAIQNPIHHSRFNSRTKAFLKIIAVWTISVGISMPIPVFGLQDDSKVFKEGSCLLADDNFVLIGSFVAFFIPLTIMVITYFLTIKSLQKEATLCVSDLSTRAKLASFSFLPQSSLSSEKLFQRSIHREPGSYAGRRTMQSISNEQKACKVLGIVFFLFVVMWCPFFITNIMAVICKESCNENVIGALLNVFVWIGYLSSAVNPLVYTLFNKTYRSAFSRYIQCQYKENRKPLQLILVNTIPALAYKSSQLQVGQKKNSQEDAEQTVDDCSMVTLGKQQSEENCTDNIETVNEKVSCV

By Ki is commonly meant the equilibrium dissociation constant of an inhibitor or competing ligand from its target. Higher therefore signals weaker binding. For the compound `Cn1c(=O)c2c(nc3nc(NCCCN4CCN(c5cccc(Cl)c5)CC4)ccn32)n(C)c1=O`, the Ki was found to be 21 nM in assay [1], 56 nM in assay [2], 94 nM on D(2) dopamine receptor and 46 nM in assay [5]. For the same compound, the Functional profile entry in assay [3] was “Antagonist”; in assay [4] it was “Antagonist”; in assay [6], “Agonist”.

Regarding `Cn1c(=O)c2c(nc3nc(NCCCN4CCN(c5cccc(Cl)c5)CC4)c(Br)cn32)n(C)c1=O`, the Ki in assay [1] turned out to be 46 nM; in assay [2], 85 nM; on D(2) dopamine receptor, 264 nM; in assay [5], 49 nM. Further, the Functional profile entry in assay [3] is “Antagonist”; in assay [4], “Antagonist”; in assay [6], “Agonist”.

On to `COc1ccccc1N1CCN(CCNc2nc3nc4c(c(=O)n(C)c(=O)n4C)n3cc2Br)CC1`, for which the Ki in assay [1] came out at 62 nM; in assay [2], 86 nM; at D(2) dopamine receptor, 226 nM; in assay [5], 62 nM. Moreover, the Functional profile result in assay [3] was “Antagonist”; in assay [6], “Agonist”.

Consider `Cn1c(=O)c2c(nc3nc(NCCCN4CCN(c5ccccc5)CC4)ccn32)n(C)c1=O`, for which the Ki in assay [1] came to 25 nM; in assay [2], 72 nM; on D(2) dopamine receptor it was 430 nM; in assay [5], 19 nM. Besides, the Functional profile result (in assay [3]; in assay [4]; in the assay filed under Mus musculus) was “Antagonist” each time.

`COc1ccccc1N1CCN(CCCNc2ccn3c(n2)nc2c3c(=O)n(C)c(=O)n2C)CC1`: the Ki in assay [1] amounted to 33 nM; in assay [2], 835 nM; on D(2) dopamine receptor it was 1170 nM; in assay [5] it was 34 nM. In assay [3], the Functional profile result was “Antagonist”.

Regarding `COc1ccccc1N1CCN(CCCNc2nc3nc4c(c(=O)n(C)c(=O)n4C)n3cc2Br)CC1`, the inhibitory constant (Ki) in assay [1] was 38 nM; in assay [2], 880 nM; on D(2) dopamine receptor, 325 nM; in assay [5], 36 nM. The Functional profile result was “Antagonist” in assay [3] and “Agonist” in assay [6].

For `Cn1c(=O)c2c(nc3nc(NCCN4CCN(c5cccc(Cl)c5)CC4)ccn32)n(C)c1=O`, the inhibition constant Ki in assay [1] came out at 29 nM; in assay [2], 234 nM; on D(2) dopamine receptor, 182 nM; in assay [5], 23 nM. Further, the Functional profile entry is “Antagonist” in assay [3] and “Agonist” in assay [6].

With `Cn1c(=O)c2c(nc3n2CCCN3CCCCN2CCN(c3ccccc3)CC2)n(C)c1=O`, the Ki in assay [2] was determined as 243 nM; in assay [5], 2.1 nM.

For the compound `Cn1c(=O)c2c(nc3nc(NCCN4CCN(c5cccc(Cl)c5)CC4)c(Br)cn32)n(C)c1=O`, the inhibitory constant (Ki) was 64 nM in assay [2], 165 nM on D(2) dopamine receptor and 68 nM in assay [5]. Further, the Functional profile entry in assay [3] and in assay [4] was “Antagonist” in each case.

With `COc1ccccc1N1CCN(CCCN2CCCn3c2nc2c3c(=O)n(C)c(=O)n2C)CC1`, the values for the inhibitory constant (Ki) in assay [2] and in assay [5] were 562 nM and 17.2 nM, respectively.

For `COc1ccccc1N1CCN(CCNc2ccn3c(n2)nc2c3c(=O)n(C)c(=O)n2C)CC1`, the Ki in assay [1] is 58 nM; in assay [2] it was 246 nM; on D(2) dopamine receptor it was 1330 nM; in assay [5], 1.1 nM. The Functional profile result (in assay [3]; in the assay listed under Mus musculus) was “Antagonist” in each case.

As for `Cn1c(=O)c2c(nc3nc(NCCN4CCN(c5ccccc5)CC4)c(Br)cn32)n(C)c1=O`, the inhibition constant (Ki) is 440 nM in assay [2], 1240 nM at D(2) dopamine receptor and 87 nM in assay [5]. Also, the Functional profile result in assay [3] was “Antagonist”.

On to `Cn1c(=O)c2c(nc3n(CCCN4CCN(c5ccccc5)CC4)c(=O)ccn23)n(C)c1=O`, for which the results for the inhibitory constant (Ki) in assay [2] and in assay [5] were 4680 nM and 25 nM, respectively.

Turning to `COc1ccccc1N1CCN(CCCn2c(=O)ccn3c4c(=O)n(C)c(=O)n(C)c4nc23)CC1`, the inhibition constant Ki in assay [2] was 3880 nM; in assay [5] it was 10.4 nM.
